{"source": "ChEMBL document CHEMBL4732051", "about": "“The discovery of potent small molecule activators of human STING” (Eur J Med Chem, 2021)", "key": {"[1]": {"system": "Stimulator of interferon genes protein (Homo sapiens), Q86WV6 [R71H,G230A,R293Q]", "sequence (Q86WV6 whole entry R71H/G230A/R293Q)": "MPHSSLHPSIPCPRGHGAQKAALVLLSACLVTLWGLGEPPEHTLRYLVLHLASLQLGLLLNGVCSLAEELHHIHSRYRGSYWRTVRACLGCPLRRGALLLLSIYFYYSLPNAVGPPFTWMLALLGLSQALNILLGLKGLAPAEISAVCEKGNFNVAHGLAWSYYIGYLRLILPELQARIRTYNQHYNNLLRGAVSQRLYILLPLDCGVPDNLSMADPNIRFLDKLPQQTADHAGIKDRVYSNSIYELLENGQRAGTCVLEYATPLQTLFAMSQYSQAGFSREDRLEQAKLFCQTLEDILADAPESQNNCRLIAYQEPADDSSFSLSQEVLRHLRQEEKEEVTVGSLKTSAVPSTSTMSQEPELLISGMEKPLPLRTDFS", "assay": "Activation of human STING HAQ mutant expressed in HEK293T cells assessed as phosphorylation of IRF-3 at (Ser396) at 10 uM incubated for 2 hrs and measured by Western blot analysis", "type": "cell-based", "conditions": "filed as activator", "summary_of_the_method": "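HEK293T clones stably carrying each human STING variant, picked by blasticidin selection and limiting dilution. 5 x 10^5 cells were exposed to compound at 10μM for 2 h, lysed in RIPA with phosphatase and protease inhibitors, and 10 μg protein run on 10% SDS-PAGE. Immunoblots probed for pSTING (Ser366), pIRF3 (Ser396), total STING, IRF3 and actin, detected by ECL.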"}, "Cytochrome P450 1A2": {"biological_target": "T1, Cytochrome P450 1A2 (Homo sapiens, UniProt P05177)", "T1 sequence (P05177 whole entry)": "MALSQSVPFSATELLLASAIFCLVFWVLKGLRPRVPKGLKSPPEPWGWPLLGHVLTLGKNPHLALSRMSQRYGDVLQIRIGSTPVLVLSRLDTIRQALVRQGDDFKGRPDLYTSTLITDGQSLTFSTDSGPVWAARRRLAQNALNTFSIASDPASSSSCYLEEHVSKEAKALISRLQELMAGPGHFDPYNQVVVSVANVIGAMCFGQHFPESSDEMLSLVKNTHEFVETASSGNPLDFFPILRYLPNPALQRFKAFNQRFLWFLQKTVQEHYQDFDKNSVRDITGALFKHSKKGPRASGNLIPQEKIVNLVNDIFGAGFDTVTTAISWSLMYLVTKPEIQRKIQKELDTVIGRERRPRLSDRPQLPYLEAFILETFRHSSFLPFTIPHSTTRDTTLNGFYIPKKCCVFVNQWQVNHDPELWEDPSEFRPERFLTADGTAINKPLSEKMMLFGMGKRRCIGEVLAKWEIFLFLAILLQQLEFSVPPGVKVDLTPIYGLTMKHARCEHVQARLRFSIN", "assay": "Inhibition of CYP1A2 (unknown origin)", "type": "ADME"}, "Cytochrome P450 2C9": {"biological_target": "Cytochrome P450 2C9 (Homo sapiens, UniProt P11712)", "sequence (P11712 whole entry)": "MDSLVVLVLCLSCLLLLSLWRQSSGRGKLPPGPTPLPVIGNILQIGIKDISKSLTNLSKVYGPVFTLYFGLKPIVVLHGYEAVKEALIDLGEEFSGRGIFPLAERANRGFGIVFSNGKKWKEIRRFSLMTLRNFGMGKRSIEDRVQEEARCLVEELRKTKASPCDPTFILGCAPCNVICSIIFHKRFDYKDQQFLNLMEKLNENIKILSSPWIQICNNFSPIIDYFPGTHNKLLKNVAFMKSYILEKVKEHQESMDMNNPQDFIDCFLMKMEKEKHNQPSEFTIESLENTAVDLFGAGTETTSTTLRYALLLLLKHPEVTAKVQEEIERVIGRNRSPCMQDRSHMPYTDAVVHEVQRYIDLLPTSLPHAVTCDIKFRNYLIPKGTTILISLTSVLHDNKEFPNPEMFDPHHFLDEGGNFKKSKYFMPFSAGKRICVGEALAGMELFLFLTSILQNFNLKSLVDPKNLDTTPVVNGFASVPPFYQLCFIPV", "assay": "Inhibition of CYP2C9 (unknown origin)", "type": "ADME"}, "[2]": {"system": "Stimulator of interferon genes protein (Homo sapiens), Q86WV6 [UNDEFINED MUTATION]", "sequence (Q86WV6 whole entry, looked up, change not shown)": "as the sequence (Q86WV6 whole entry R71H/G230A/R293Q) above, with H71R, A230G, Q293R counted along it", "assay": "Activation of human STING R232 in human MDA-MB-468 cells assessed as phosphorylation at (Ser366) at 10 uM incubated for 2 hrs and measured by Western blot analysis", "type": "cell-based", "conditions": "filed as activator", "summary_of_the_method": "(§1)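 Tumor cell lines or human primary cells carrying endogenous STING variants; STING KO cells as control. 10µM for 2 h, then lysed in RIPA with phosphatase and protease inhibitors. 10 μg protein on 10% SDS-PAGE, blotted for pSTING (Ser366), pIRF3 (Ser396), STING, IRF3 and actin, ECL detection.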"}, "[3]": {"biological_target": "T2, Stimulator of interferon genes protein (Homo sapiens, UniProt Q86WV6)", "T2 sequence (Q86WV6 whole entry)": "as the sequence (Q86WV6 whole entry R71H/G230A/R293Q) above, with H71R, A230G, Q293R counted along it", "assay": "Activation of human STING in human PBMC cells assessed as induction of IL6 expression at 10 uM measured by qt-PCR analysis", "type": "cell-based", "conditions": "filed as activator", "summary_of_the_method": "(§2)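 2 x 10^5 freshly isolated human PBMC from healthy donors, separated on Histopaque, given a single compound concentration. Harvested early (6 hr) or late (20h). Cytokine mRNA read by qRT-PCR as relative normalized expression (fold) against vehicle-treated cells.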"}, "[4]": {"system": "Stimulator of interferon genes protein (Homo sapiens), Q86WV6 [G230A,R293Q]", "sequence (Q86WV6 whole entry G230A/R293Q)": "as the sequence (Q86WV6 whole entry R71H/G230A/R293Q) above, with H71R counted along it", "assay": "Induction of STING AQ mutant (unknown origin) expressed in HEK293T cells assessed as increase in luciferase coupled ISG54-ISRE activity incubated for 18 hrs luciferase reporter gene assay", "type": "cell-based", "conditions": "filed as activator"}, "[5]": {"biological_target": "T2, Stimulator of interferon genes protein", "assay": "Activation of human STING in human PBMC cells assessed as induction of CCL20 expression at 10 uM measured by qt-PCR analysis", "type": "cell-based", "conditions": "filed as activator", "summary_of_the_method": "as §2"}, "[6]": {"biological_target": "T2, Stimulator of interferon genes protein", "assay": "Activation of human STING expressed in human PBMC cells assessed as phosphorylation at (ser366) at 10 uM incubated for 2 hrs and measured by Western blot analysis", "type": "cell-based", "conditions": "filed as activator", "summary_of_the_method": "as §1"}, "[7]": {"biological_target": "Stimulator of interferon genes protein (Macaca fascicularis) (UniProt A0A2K5TV20)", "sequence (A0A2K5TV20 as listed by the source)": "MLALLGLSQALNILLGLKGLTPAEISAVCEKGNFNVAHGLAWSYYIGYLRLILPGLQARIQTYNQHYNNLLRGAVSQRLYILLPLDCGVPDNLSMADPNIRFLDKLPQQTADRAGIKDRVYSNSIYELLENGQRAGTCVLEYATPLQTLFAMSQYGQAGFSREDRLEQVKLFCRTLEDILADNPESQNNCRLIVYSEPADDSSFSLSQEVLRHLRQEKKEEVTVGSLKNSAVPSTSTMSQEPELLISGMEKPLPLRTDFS", "assay": "Activation of cynomolgus monkey STING", "conditions": "filed as activator"}, "[8]": {"assay": "Chemical stability of compound in buffer at pH 3 to 8"}, "Cytochrome P450 3A4": {"biological_target": "Cytochrome P450 3A4 (Homo sapiens, UniProt P08684)", "sequence (P08684 whole entry)": "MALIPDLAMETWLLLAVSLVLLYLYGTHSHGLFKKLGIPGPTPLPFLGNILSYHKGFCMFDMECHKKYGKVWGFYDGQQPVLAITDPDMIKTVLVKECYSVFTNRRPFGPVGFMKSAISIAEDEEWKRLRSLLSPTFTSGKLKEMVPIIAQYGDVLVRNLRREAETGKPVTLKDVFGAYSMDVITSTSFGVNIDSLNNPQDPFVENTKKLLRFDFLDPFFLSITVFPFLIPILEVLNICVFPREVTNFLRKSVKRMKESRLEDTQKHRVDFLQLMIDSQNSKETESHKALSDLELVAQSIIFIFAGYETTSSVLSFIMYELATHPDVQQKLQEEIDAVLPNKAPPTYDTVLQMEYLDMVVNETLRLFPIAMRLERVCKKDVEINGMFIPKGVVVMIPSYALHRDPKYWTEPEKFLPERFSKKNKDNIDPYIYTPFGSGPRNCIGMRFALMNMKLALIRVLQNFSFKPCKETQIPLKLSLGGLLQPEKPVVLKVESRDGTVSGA", "assay": "Inhibition of CYP3A4 (unknown origin)", "type": "ADME"}, "Cytochrome P450 2D6": {"biological_target": "Cytochrome P450 2D6 (Homo sapiens, UniProt P10635)", "sequence (P10635 whole entry)": "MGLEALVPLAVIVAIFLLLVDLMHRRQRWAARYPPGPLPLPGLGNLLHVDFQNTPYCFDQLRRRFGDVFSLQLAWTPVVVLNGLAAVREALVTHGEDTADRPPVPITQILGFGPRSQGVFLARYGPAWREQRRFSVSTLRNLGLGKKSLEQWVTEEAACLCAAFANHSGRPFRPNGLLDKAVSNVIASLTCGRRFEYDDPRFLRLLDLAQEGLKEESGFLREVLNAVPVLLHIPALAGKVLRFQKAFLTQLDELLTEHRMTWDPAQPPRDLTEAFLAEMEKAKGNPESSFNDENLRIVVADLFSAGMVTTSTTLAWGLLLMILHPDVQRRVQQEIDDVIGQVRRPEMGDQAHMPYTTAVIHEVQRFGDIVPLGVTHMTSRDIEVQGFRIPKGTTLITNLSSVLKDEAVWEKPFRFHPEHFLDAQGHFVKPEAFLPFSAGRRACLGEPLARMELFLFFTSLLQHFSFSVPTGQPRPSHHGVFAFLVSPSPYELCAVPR", "assay": "Inhibition of CYP2D6 (unknown origin)", "type": "ADME"}, "[9]": {"biological_target": "T3, Stimulator of interferon genes protein (Mus musculus) (UniProt Q3TBT3)", "T3 sequence (whole entry)": "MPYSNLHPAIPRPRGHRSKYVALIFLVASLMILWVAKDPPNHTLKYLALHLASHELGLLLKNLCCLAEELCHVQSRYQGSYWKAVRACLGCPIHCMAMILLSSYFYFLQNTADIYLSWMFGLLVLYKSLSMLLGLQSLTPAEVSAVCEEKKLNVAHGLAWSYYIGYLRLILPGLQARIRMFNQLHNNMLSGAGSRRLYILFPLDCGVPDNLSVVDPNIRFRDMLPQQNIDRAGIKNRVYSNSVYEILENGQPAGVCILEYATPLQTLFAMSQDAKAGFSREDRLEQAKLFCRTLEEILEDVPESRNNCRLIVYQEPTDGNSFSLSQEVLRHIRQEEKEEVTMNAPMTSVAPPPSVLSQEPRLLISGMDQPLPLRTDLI", "assay": "Activation of mouse STING"}, "[10]": {"biological_target": "T2, Stimulator of interferon genes protein", "assay": "Activation of wild-type human STING expressed in HEK293T cells assessed as IRF3 reporter activation measured after 20 hrs by luciferase reporter gene assay", "type": "cell-based"}, "[11]": {"system": "Stimulator of interferon genes protein (Homo sapiens), Q86WV6 [UNDEFINED MUTATION]", "assay": "Activation of human STING R232 in human dendritic cells assessed as induction of CD86 measured by qt-PCR analysis", "type": "cell-based", "conditions": "Dendritic cell, filed as activator", "summary_of_the_method": "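PBMC isolated on Histopaque 1077, ACK-lysed, monocytes purified by MACS. Monocytes at 1 x 10^6 cells/ml in RPMI/10% FBS with 100ng/ml GMCSF and 50ng/ml IL4, 37 °C, 5% CO2, for 24–36 h. Compound added (1% DMSO final) for 6 h. CD86 and CD83 read by qPCR as fold of vehicle-treated cells.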"}, "[12]": {"assay": "Volume of distribution in BALB/c mouse at 5 mg/kg, iv measured up to 24 hrs by LC-MS/MS analysis", "type": "ADME, organism-based", "conditions": "in vivo", "summary_of_the_method": "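Overnight-fasted mice, randomized, n=3 per group, each given a single dose by lateral tail vein (iv) or oral gavage. Blood (50 μl per point, under isoflurane) was taken from the retro-orbital plexus. Sampling was at 2 min–24 h after iv and 5 min–24 h after oral dosing. Plasma was separated at 1500 x g for 15 min at 4 °C, stored at -80 °C, and analysed by LCMS.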"}, "[13]": {"biological_target": "T2, Stimulator of interferon genes protein", "assay": "Activation of human STING in human PBMC cells assessed as induction of CXCL10 expression at 10 uM incubated upto 24 hrs and measured by qt-PCR analysis", "type": "cell-based", "conditions": "filed as activator, time hrs <=24", "summary_of_the_method": "as §2"}}, "note": "Activity calls are given as the source filed them. The calls are words filed in the database; no cut-off is given here."}
{"compound": "CC1(C)C(=O)N(Cc2c(F)cccc2Cl)c2cc(C(=O)NCc3c(F)cc(F)cc3F)ccc21", "values": [{"measurement": "Activity", "setting": "[1]", "result": "Active"}, {"measurement": "inhibition (INH)", "setting": "Cytochrome P450 1A2", "result": "Not Active"}, {"measurement": "inhibition (INH)", "setting": "Cytochrome P450 2C9", "result": "Not Active"}, {"measurement": "Activity", "setting": "[2]", "result": "Active"}, {"measurement": "Activity", "setting": "[3]", "result": "Active"}, {"measurement": "Activity", "setting": "[4]", "result": "Active"}, {"measurement": "Activity", "setting": "[5]", "result": "Active"}, {"measurement": "Activity", "setting": "[6]", "result": "Active"}, {"measurement": "Activity", "setting": "[7]", "result": "Active"}, {"measurement": "Stabilty", "setting": "[8]", "result": "Stable"}, {"measurement": "inhibition (INH)", "setting": "Cytochrome P450 3A4", "result": "Not Active"}, {"measurement": "inhibition (INH)", "setting": "Cytochrome P450 2D6", "result": "Not Active"}, {"measurement": "Activity", "setting": "[9]", "result": "inactive"}, {"measurement": "EC50", "setting": "[10]", "result": 185, "unit": "nM"}, {"measurement": "Activity", "setting": "[11]", "result": "Active"}, {"measurement": "Vd", "setting": "[12]", "result": 2.69, "unit": "L/kg"}, {"measurement": "Activity", "setting": "[13]", "result": "Active"}]}
